A selection: hits, their analogues and other compounds. The true share with any hit is near 9.6%.
TNAP inh hi DEA: inhibitors of human TNAP at high phosphate acceptor concentration | inhibition, % at 20 µM | P05186 | purified TNAP, CDP-star luminescence, 1 M DEA | AID 1135 | 0.03% of 200,000 active;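 active means over 50% inhibition of tissue-nonspecific alkaline phosphatase at 20 µM in the single-dose screen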
Target sequence (P05186 whole entry, looked up): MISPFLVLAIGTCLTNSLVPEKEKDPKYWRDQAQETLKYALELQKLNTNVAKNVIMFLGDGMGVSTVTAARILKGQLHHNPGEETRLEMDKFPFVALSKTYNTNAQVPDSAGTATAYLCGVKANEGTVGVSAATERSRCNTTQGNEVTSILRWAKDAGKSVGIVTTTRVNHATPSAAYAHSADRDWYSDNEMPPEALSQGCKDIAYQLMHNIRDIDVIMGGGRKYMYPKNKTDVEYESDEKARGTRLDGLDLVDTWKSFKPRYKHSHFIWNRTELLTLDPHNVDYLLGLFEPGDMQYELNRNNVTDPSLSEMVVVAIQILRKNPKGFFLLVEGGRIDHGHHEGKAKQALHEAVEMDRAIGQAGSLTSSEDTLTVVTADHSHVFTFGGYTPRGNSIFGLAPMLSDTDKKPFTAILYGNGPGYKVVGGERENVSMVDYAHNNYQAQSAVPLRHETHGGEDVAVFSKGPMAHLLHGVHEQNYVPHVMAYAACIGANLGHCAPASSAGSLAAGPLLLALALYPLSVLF
PTEN del growth: suppresses growth of cells with PTEN deletion; viability, % at 10 µM; HCT116 PTEN-null viability, CellTiter-Glo, 60 h; stronger effect = lower value; 1.2% of 140,000 active;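 active means viability at or below a set limit, 4 SD under the median of all tested compounds, cut at about 3.7% in these data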;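 further: PTEN knockout HCT116 line with beta catenin targeted HCT116 as companion control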
HCT116 bCat-KO: beta-catenin-lacking colon tumor cell growth suppression | 1.5% of 140,000 active | HCT116 beta-catenin knockout viability, CellTiter-Glo, 60 h; stronger effect = lower value | AID 818 | viability, % at 10 µM;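 active means viability at or under a set limit, the compound median less 4 SD, cut at about 6% in these data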
Lmaj promast: reduces viability of Leishmania major promastigotes | AID 1063 | inhibition, % at 10 µM | resazurin fluorescence viability | 9% of 200,000 active; in the data active means inhibition above about 50%;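 further: promastigotes grown with compound for 44 hours at 28 °C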
TNAP inh noacc: blocks human TNAP activity with no phosphate acceptor present. P05186. purified TNAP, CDP-star luminescence, 30 min. inhibition, % at 20 µM. 0.26% of 200,000 active. AID 1012;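 active means tissue-nonspecific alkaline phosphatase inhibition above about 50% at 20 µM in the single-dose screen, limit read from the data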
TNAP act hi DEA: TNAP (human) activation, high acceptor; activation factor at 20 µM; 200,000 tested, under 10 active; purified TNAP, CDP-star luminescence, 1 M DEA, 30 min; stronger effect = higher value; 0 = EDTA background, 1 = DMSO-only activity; P05186; AID 1136;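 active means activation factor at least 2 at 20 µM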
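Test system – human TNAP · Doses – 20 µM single point · Incubation – 30 min, room temperature · Signal – luminescent substrate turnover signal · Read-out basis – activation factor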
Each line names hits and unclear results; the compound was inactive in the other large screens.

Cn1cc([N+](=O)[O-])c(C(=O)Nc2ccc(Br)cn2)n1	PTEN del growth 1.4, HCT116 bCat-KO 2.7
Cn1c(/C=C(\C#N)C(N)=S)ccc1-c1ccc(Br)cc1	none (no result: PTEN del growth, HCT116 bCat-KO)
O=C1C(Nc2ccc(O)cc2)=C/C(=N/S(=O)(=O)c2cccs2)c2ccccc21	Lmaj promast 100 (no result: PTEN del growth, HCT116 bCat-KO)
CC(C)c1ccc(C(=O)N2CCN(c3cnn(C)c(=O)c3Cl)CC2)cc1	none (no result: PTEN del growth, HCT116 bCat-KO)
CC(=O)Nc1ccc(-c2nnn(CC(=O)Nc3ccc4c(c3)OCO4)n2)cc1Cl	none (no result: PTEN del growth, HCT116 bCat-KO)
CCOC(=O)C1(Cc2ccccc2C(F)(F)F)CCN(C2CCN(C(C)=O)CC2)CC1	Lmaj promast 77 (no result: PTEN del growth, HCT116 bCat-KO)
CN(C)c1ccc(C=Nc2ccc(N(C)C)cc2)cc1	Lmaj promast 71
CCOC(=O)c1c(C)n(CC(O)CN(CC)CC)c2cc(Br)c(OC)cc12 (stereo not given)	Lmaj promast 89 (no result: PTEN del growth, HCT116 bCat-KO)
COc1ccc(/C=C/C(=O)Nc2nonc2NC(C)=O)cc1	none
CCc1cc(=O)[nH]c(-n2[nH]c(-c3ccccc3)cc2=O)n1	none (no result: PTEN del growth, HCT116 bCat-KO)
O=C(CSc1ccc2ccccc2n1)Nc1ccc(N2CCOCC2)cc1	none (no result: PTEN del growth, HCT116 bCat-KO)
O=C(NNC(=O)c1cc(-c2ccc(Cl)c(Cl)c2)nc2ccccc12)Nc1ccccc1	Lmaj promast 61
CCCCSc1nc(C)cc(C)c1S(=O)(=O)c1ccccc1C	Lmaj promast 84
CCCCC(c1nnnn1CS(=O)(=O)c1ccc(C)cc1)N1CCN(C)CC1 (stereo not given)	none (no result: PTEN del growth, HCT116 bCat-KO)
Cc1cccc(NC2=C/C(=N/S(=O)(=O)c3cccs3)c3ccccc3C2=O)c1	none
O=C(C1=C[C@H](C2CC2)C[C@H](OCCCCO)O1)N1CCN(Cc2ccccc2)CC1	none (no result: PTEN del growth, HCT116 bCat-KO)
COc1cc(C2C(C#N)=C(N)N(Nc3ccccc3)C3=C2C(=O)CC(C)(C)C3)ccc1OCc1ccccc1 (stereo not given)	Lmaj promast 100
CCOC(=O)CCc1c(C)nc(SCCN2CCCC2)c(C#N)c1C	Lmaj promast 81
COc1ccc(/C=N/NC(=O)c2ccc(COc3ccccc3Cl)o2)cc1	none
Cc1ccc(S(=O)(=O)Nc2ccccc2CNc2cccc(C)n2)cc1	none
C=CCOc1ccc(C2C(C#N)=C(N)N(Nc3ccccc3)C3=C2C(=O)CCC3)cc1OC (stereo not given)	Lmaj promast 96
C=CCc1cc(OC)ccc1OCCOCCC(C(=O)OCC)C(=O)OCC	Lmaj promast 54
CCc1nn(-c2ccccc2)c(=S)c2ccccc12	none (no result: PTEN del growth, HCT116 bCat-KO)
COc1cc(CNCCO)cc(Br)c1OCc1ccccc1Cl	Lmaj promast 99.8
COc1ccc(N2CCN(C(=O)c3ccc(Cn4c(=S)[nH]c5ccc(N6CCOCC6)cc5c4=O)cc3)CC2)cc1	Lmaj promast 91 (no result: PTEN del growth, HCT116 bCat-KO)
Cc1ccc(S(=O)(=O)N(C(=O)c2ccncc2)c2ccc(OC(=O)c3ccncc3)c3ccccc23)cc1	Lmaj promast 97.9
CCCc1[nH]nc2c1C(c1ccc(O)cc1OCC)C(C#N)=C(N)O2 (stereo not given)	Lmaj promast 55.6
Fc1cccc(NC(=S)NCCCN2CCOCC2)c1	Lmaj promast 72
CCOC(=O)c1ccc(N=c2sc(C(=O)OC)cc(=O)n2C2CC2)cc1	none (no result: TNAP inh hi DEA, TNAP inh noacc, TNAP act hi DEA)
O=C(Nc1ccccc1)N1CCCC1	Lmaj promast 97
O=S(=O)(c1cccc(-c2csc(-c3ccccc3)n2)c1)N1CCOCC1	none
COc1ccc(-c2cc(C(=O)Nc3c(Cl)cc(Cl)cc3Cl)c3ccccc3n2)cc1OC	PTEN del growth 1.8, HCT116 bCat-KO 2.1
CCn1c(CSc2ncccn2)nnc1SCC(=O)N1CCCCC1	none (no result: PTEN del growth, HCT116 bCat-KO)
O=c1cc(-c2ccccc2)[nH]n1-c1nc2ccccc2[nH]1	HCT116 bCat-KO 4.5
CCCc1cc2c(=O)c(-c3ccc4c(c3)OCCO4)coc2cc1OS(C)(=O)=O	Lmaj promast 76
Cc1nn(-c2ccccc2)c(C)c1/C=C/C(=O)OCC(=O)Nc1ncc(Cl)cc1Cl	Lmaj promast 77.8
CCN1CCN(C(c2cc3cccc(C)c3[nH]c2=O)c2nnnn2Cc2ccccc2)CC1 (stereo not given)	none
COc1cc(CN(C)CCc2ccccc2)ccc1OCc1ccccc1	Lmaj promast 96
CN1CCN(c2ccc(C(=O)c3cn(-c4ccc(F)c(Cl)c4)nn3)cc2)CC1	Lmaj promast 50.0 (no result: PTEN del growth, HCT116 bCat-KO)
O=C(OCC(O)CN1CCCCC1)C12CC3CC(CC(C3)C1)C2 (stereo not given)	Lmaj promast 91
CSC(=S)N/N=C(\C)c1ccc(Br)cc1	none (no result: PTEN del growth, HCT116 bCat-KO)
CCOC(=O)C1CCN(Cc2ccc(F)cc2F)CC1	Lmaj promast 89
O=C(NCc1ccco1)c1ccc(Cl)c(S(=O)(=O)N2CCOCC2)c1	none
CN1CCC(N(C)C(=O)c2sc3cc(F)ccc3c2Cl)CC1	Lmaj promast 90.4 (no result: PTEN del growth, HCT116 bCat-KO)
CCOC(=O)c1c(NC(=O)c2cnn3c2NC(c2cccc(OC)c2)CC3C(F)(F)F)sc2c1CCCC2 (stereo not given)	none
CC(C)[C@H](NS(=O)(=O)c1ccc2c(c1)OCCO2)C(=O)OCC(=O)Nc1cc(Cl)ccc1Cl	none
Cc1ccc(CNC(=O)C2CCN(S(=O)(=O)N3CCC4(CC3)OCCO4)CC2)cc1	none
CNc1c(N)c(=O)oc2ccccc12	none (no result: PTEN del growth, HCT116 bCat-KO)
Cc1ccc(NC(=O)C(C)OC(=O)c2ccc(NS(=O)(=O)c3ccc(F)c(F)c3)cc2)cc1 (stereo not given)	none
COC(=O)c1ccc(COC(=O)c2ccc(CO)cc2)o1	Lmaj promast 65
COc1cc(-c2nnc3sc(-c4ccco4)nn23)cc(OC)c1OC	none
O=C(Nc1ccc(Cl)cc1)Nc1cccnc1	none
CCN(CC)C(=O)Cn1cc(C(=O)C2CC2)c2ccccc21	none (no result: PTEN del growth, HCT116 bCat-KO)
O=[N+]([O-])c1nn(-c2ccccc2)n(O)c1=NCCc1ccccc1	Lmaj promast 91.3
CCCNC(=O)CN(C)S(=O)(=O)c1ccc(F)cc1	Lmaj promast 63.8
CC(=O)n1nc(-c2ccc(C)cc2)nc1NCc1ccc(F)cc1	none (no result: PTEN del growth, HCT116 bCat-KO)
O=C(CCc1ccccc1)Nc1nnc(-c2ccc3c(c2)CCCC3)o1	none
Cc1c(-c2ccncc2)oc2ccc(Br)cc2c1=O	none (no result: PTEN del growth, HCT116 bCat-KO)
CC(=NC(C)C)C1=C(O)C(C)OC1=O (stereo not given)	Lmaj promast 75
COc1ccc(CNC(=O)CN(CCC(C)C)S(=O)(=O)c2ccc3c(c2)OCCO3)cc1	Lmaj promast 80
Cc1ccc(C(=O)Nc2ccc(C(=O)N3CCCCC3C)cc2)cc1 (stereo not given)	none (no result: PTEN del growth, HCT116 bCat-KO)
Cc1ccc(-n2c(C)cc(C(=O)CN3CCOCC3)c2C)cc1	none (no result: PTEN del growth, HCT116 bCat-KO)
OCCC1CN(Cc2cn[nH]c2C2CCCCC2)CCN1C1CCCC1 (stereo not given)	none (no result: PTEN del growth, HCT116 bCat-KO)
O=C(O)C1C2C=CC(C2)C1C(=O)N1CCN(C/C=C/c2ccccc2)CC1 (stereo not given)	Lmaj promast 88

Assay outcomes (PubChem BioAssay)
